Measured values from ChEMBL document CHEMBL1125740, “Heterocyclic quinones. 17. A new in vivo active antineoplastic drug: 6,7-bis(1-aziridinyl)-4-[[3-(N,N-dimethylamino)propyl]amino]-5,8- quinazolinedione” (J Med Chem, 1991).
“And” between values parts separate entries of the source, which are not always exact repeats. Identical values can stand only once.

Experiments:
L1210 [1] = experiment: Compound was evaluated in vivo for antitumor activity after intraperitoneal administration against L1210(935)for % increase in life span at an optimal dose of 0.5 mg/kg/injection at 1 day schedule.; format: functional; conditions: Mus musculus, L1210, ip, 24 h
Outline: (§1)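 L1210 leukemia, maintained in DBA/2 mice, was given ip as 10⁵ cells on day 0 to F1 hybrid or strain-of-origin mice over 18 g, in groups of 8. Dosing was ip from day 1, and mortality was checked daily. Median day of death counts dying mice only. %ILS = 100×(treated − control median day of death)/control median. Tumor-free survivors were counted on day 60. Weight change is g/mouse at nadir.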

P388 [2] = experiment: Compound was evaluated in vivo for antitumor activity after intraperitoneal administration against P388 (1313) for tumor free survivors at an optimal dose of 0.4 mg/kg/injection; format: functional, Mus musculus
B16 [3] = experiment: Compound was evaluated in vivo for antitumor activity against B16 melanoma 2 after injecting the compound intravenously median tumor burden; format: functional, Mus musculus
L1210 [4] = experiment: Compound was evaluated in vivo for antitumor activity after intraperitoneal administration against L1210(935) for median day of death at an optimal dose of 0.5 mg/kg/injection at 1,4,7,11day schedule.; format: functional, Mus musculus; outline: as §1
L1210 [5] = experiment: Compound was evaluated in vivo for antitumor activity after intraperitoneal administration against L1210(935) for tumor free survivors at an optimal dose of 0.125 mg/kg/injection at 1,4,7,11 day schedule.; format: functional, Mus musculus; outline: as §1
P388 [6] = experiment: Compound was evaluated in vivo for antitumor activity after intraperitoneal administration against P388/L-PAM(14) for change in body weight at an optimal dose of 0.1 mg/kg/injection at 1,2,3,4 day schedule.; format: functional, Mus musculus
P388 [7] = experiment: Compound was evaluated in vivo for antitumor activity after intraperitoneal administration against P388/L-PAM(14) for change in body weight at an optimal dose of 0.25 mg/kg/injection at 1,4,7,11 day schedule.; format: functional, Mus musculus
P388 [8] = experiment: Compound was evaluated in vivo for antitumor activity after intraperitoneal administration against P388/L-PAM(14) for tumor free survivors at an optimal dose of 0.4 mg/kg/injection at 1,2,3,4 day schedule.; format: functional, Mus musculus
L1210 [9] = experiment: Compound was evaluated in vivo for antitumor activity after intraperitoneal administration against L1210(935) for total dose at an optimal dose of 1 mg/kg/injection at 1 day schedule.; format: functional, Mus musculus; outline: as §1
P388 [10] = experiment: Compound was evaluated in vivo for antitumor activity after intraperitoneal administration against P388/L-PAM(14) for change in body weight at an optimal dose of 0.125 mg/kg/injection at 1,4,7,11 day schedule.; format: functional, Mus musculus
L1210 [11] = experiment: Compound was evaluated in vivo for antitumor activity after intraperitoneal administration against L1210(935) for mortality range at an optimal dose of 0.5 mg/kg/injection at 1 day schedule.; format: functional, Mus musculus; outline: as §1
[12] = Compound was evaluated in vivo for antitumor activity against Glasgow osteogenic sarcoma after injecting the compound intravenously for percent T/C (value in parentheses indicates the day of evaluation); format: functional, Mus musculus
M5076 [13] = experiment: Compound was evaluated in vivo for antitumor activity against M5076 after injecting the compound intravenously for percent T/C; format: functional, Mus musculus
P388 [14] = experiment: Compound was evaluated in vivo for antitumor activity after intraperitoneal administration against P388/L-PAM(14) for total dose at an optimal dose of 0.2 mg/kg/injection at 1,2,3,4 day schedule.; format: functional, Mus musculus
P388 [15] = experiment: Compound was evaluated in vivo for antitumor activity after intraperitoneal administration against P388/L-PAM(14) for median day of death at an optimal dose of 0.2 mg/kg/injection at 1,2,3,4 day schedule.; format: functional, Mus musculus
B16 [16] = experiment: Compound was evaluated in vivo for antitumor activity against B16 melanoma after injecting the compound intravenously for toxicity related death.; format: functional, Mus musculus
Outline: (§2)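 30-60 mg tumor fragments implanted sc by trocar on day 0 into C57Bl/6-derived hosts (B16) or C3H/He-derived hosts (16/C). Drug given iv on days 6, 9 and 13 (B16) or 6, 9 and 12 (16/C), 10 mice per group. Tumors measured by caliper. T/C % taken from median tumor burden of treated vs control groups on day 15 (B16) or day 14 (16/C). Body weight change per mouse recorded at nadir.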

P388 [17] = experiment: Compound was evaluated in vivo for antitumor activity after intraperitoneal administration against P388 (1313) for total dose at an optimal dose of 0.5 mg/kg/injection; format: functional, Mus musculus
[18] = Compound was evaluated in vivo for antitumor activity against colon adenocarcinoma 38 after injecting the compound intravenously for total dose.; format: functional, Mus musculus
P388 [19] = experiment: Compound was evaluated in vivo for antitumor activity after intraperitoneal administration against P388 (1313) for % increase in life span at an optimal dose of 0.5 mg/kg/injection; format: functional; conditions: Mus musculus, P388, ip
[20] = Compound was evaluated in vivo for antitumor activity against Glasgow osteogenic sarcoma after injecting the compound intravenously for total dose.; format: functional, Mus musculus
Outline: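 Glasgow osteogenic sarcoma in C57Bl/6-derived hosts: 30-60 mg fragments implanted sc by trocar on day 0. Drug given iv on days 3, 6 and 9, 7 mice per group. Tumors measured by caliper. Median tumor burden recorded on day 10. Body weight change per mouse recorded at nadir. Toxicity-related deaths counted.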

B16 [21] = experiment: Compound was evaluated in vivo for antitumor activity against […] B16 melanoma 2 after injecting the compound intravenously for optimal dose; format: functional, Mus musculus
L1210 [22] = experiment: Compound was evaluated in vivo for antitumor activity after intraperitoneal administration against L1210(935)for change in body weight at an optimal dose of 0.5 mg/kg/injection at 1 day schedule.; format: functional, Mus musculus; outline: as §1
P388 [23] = experiment: Compound was evaluated in vivo for antitumor activity after intraperitoneal administration against P388 (1313) for % increase in life span at an optimal dose of 0.25 mg/kg/injection; format: functional; conditions: Mus musculus, P388, ip
P388 [24] = experiment: Compound was evaluated in vivo for antitumor activity after intraperitoneal administration against P388 (1313) for mortality range at an optimal dose of 1 mg/kg/injection; format: functional, Mus musculus
P388 [25] = experiment: Compound was evaluated in vivo for antitumor activity after intraperitoneal administration against P388/L-PAM(14) for % increase in life span at an optimal dose of 0.125 mg/kg/injection at 1,4,7,11 day schedule.; format: functional; conditions: Mus musculus, P388, ip
P388 [26] = experiment: Compound was evaluated in vivo for antitumor activity after intraperitoneal administration against P388/L-PAM(14) for mortality range at an optimal dose of 0.25 mg/kg/injection at 1,4,7,11 day schedule.; format: functional, Mus musculus
L1210 [27] = experiment: Compound was evaluated in vivo for antitumor activity after intraperitoneal administration against L1210(935) for median day of death at an optimal dose of 0.5 mg/kg/injection at 1 day schedule.; format: functional, Mus musculus; outline: as §1
P388 [28] = experiment: Compound was evaluated in vivo for antitumor activity after intraperitoneal administration against P388/L-PAM(14) for mortality range at an optimal dose of 0.4 mg/kg/injection at 1,2,3,4 day schedule.; format: functional, Mus musculus
B16 [29] = experiment: Compound was evaluated in vivo for antitumor activity against B16 melanoma after injecting the compound intravenously for percent T/C (value in parentheses indicates the day of evaluation); format: functional, Mus musculus; outline: as §2
M5076 [30] = experiment: Compound was evaluated in vivo for antitumor activity against M5076 after injecting the compound intravenously for median tumor burden; format: functional, Mus musculus
L1210 [31] = experiment: Compound was evaluated in vivo for antitumor activity after intraperitoneal administration against L1210(935) for total dose at an optimal dose of 0.5 mg/kg/injection at 1,4,7,11day schedule.; format: functional, Mus musculus; outline: as §1

Q: Which ILS at 0.5 mg/kg (L1210 [1]) does the source give for CN(C)CCCNc1ncnc2c1C(=O)C(N1CC1)=C(N1CC1)C2=O here?
A: 27%

Q: What about the Survivors (P388 [2]) of the same molecule?
A: 1

Q: And the Tumor burden (B16 [3])?
A: 27 mg

Q: What about the “Median day of death” value (L1210 [4]) of the same molecule?
A: 14

Q: What about the Survivors (L1210 [5]) of the same molecule?
A: 0

Q: What about the “Change in body weight” value (P388 [6]) of the same molecule?
A: 0.5 g mouse-1

Q: What about the “Change in body weight” value (P388 [7]) of the same molecule?
A: 0.9 g mouse-1

Q: And the Survivors (P388 [8])?
A: 0

Q: What about the Total dose (L1210 [9]) of the same molecule?
A: 1 mg/kg

Q: And the “Change in body weight” value (P388 [10])?
A: 0.8 g mouse-1

Q: And the Mortality (L1210 [11])?
A: 16 days

Q: And the T/C [12]?
A: 0%

Q: And the T/C (M5076 [13])?
A: 58%

Q: What about the Total dose (P388 [14]) of the same molecule?
A: 0.8 mg/kg

Q: And the “Median day of death” value (P388 [15])?
A: 19

Q: And the Toxicity (B16 [16])?
A: 0

Q: And the Optimal dose (P388 [17])?
A: 2 mg/kg

Q: And the Total dose [18]?
A: 0.5 mg/kg

Q: What about the ILS at 0.5 mg/kg (P388 [19]) of the same molecule?
A: 108%

Q: What about the Total dose [20] of the same molecule?
A: 1.08 mg/kg

Q: And the Optimal dose (B16 [21])?
A: 0.2 mg/kg

Q: What about the “Change in body weight” value (L1210 [22]) of the same molecule?
A: 0.3 g mouse-1

Q: What about the ILS at 0.25 mg/kg (P388 [23]) of the same molecule?
A: 58%

Q: What about the Mortality (P388 [24]) of the same molecule?
A: 24 days

Q: What about the ILS at 0.125 mg/kg (P388 [25]) of the same molecule?
A: 10%

Q: And the Mortality (P388 [26])?
A: 20 days

Q: And the “Median day of death” value (L1210 [27])?
A: 14

Q: And the Mortality (P388 [28])?
A: 27 days

Q: What about the T/C (B16 [29]) of the same molecule?
A: 41% and 78%

Q: What about the Tumor burden (M5076 [30]) of the same molecule?
A: 29

Q: What about the Total dose (L1210 [31]) of the same molecule?
A: 2 mg/kg
